Test results as given in ChEMBL document CHEMBL5321262, “Antiviral Activity of Cannabidiolic Acid and Its Methyl Ester against SARS-CoV-2” (J Nat Prod, 2023).
The source made the active and inactive calls. The calls are words filed in the database; no cut-off is given here.

Columns and labels:
[1] = Cytotoxicity against African green monkey Vero E6 cells measured after 72 hrs by LDH assay; type: toxicity, cell-based, Vero C1008; settings: chlorocebus sabaeus
How it was run: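 Vero E6 seeded at 2 × 10^4 cells/well and held overnight at 37 °C, 5% CO2. Compounds added at final 2.3–300.0 µM (8 two-fold steps) with DMSO fixed at 0.5% v/v. After 72 h, LDH-WST read-out at 490 nm, with % cytotoxicity taken against DMSO control. CC50 from nonlinear dose–response regression.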

SARS-CoV-2 [2] = assay: Antiviral activity against SARS-CoV-2 Italian strain PV10734 infected in African green monkey Vero E6 cells assessed as reduction in virus-induced cytopathic effect preincubated with virus for 1 hr followed by infection with cells and measured after 72 hrs by microscopic analysis; type: functional, organism-based; settings: Severe acute respiratory syndrome coronavirus 2, time 73.0 hrs
SARS-CoV-2 [3] = assay: Antiviral activity against SARS-CoV-2 Italian strain PV10734 infected in African green monkey Vero E6 cells assessed as reduction in virus titers of progeny virus in supernatant measured after 72 hrs by CPE assay; type: functional, organism-based; settings: Severe acute respiratory syndrome coronavirus 2, PV10734, Vero C1008, 72 h
SARS-CoV-2 [4] = assay: Antiviral activity against SARS-CoV-2 Italian strain PV10734 infected in African green monkey Vero E6 cells assessed as reduction in viral replication at 37.5 uM measured at 72 hrs post-infection by qRT-PCR analysis; type: functional, organism-based; settings: Severe acute respiratory syndrome coronavirus 2
SARS-CoV-2 [5] = assay: Antiviral activity against SARS-CoV-2 Italian strain PV10734 infected in African green monkey Vero E6 cells assessed as reduction in virus-induced cytopathic effect at 37.5 uM preincubated with virus for 1 hr followed by infection with cells and measured after 72 hrs by microscopic analysis; type: functional, organism-based; settings: Severe acute respiratory syndrome coronavirus 2, time 73.0 hrs
SARS-CoV-2 [6] = assay: Antiviral activity against SARS-CoV-2 Italian strain PV10734 infected in African green monkey Vero E6 cells assessed as inhibition of virus titers of progeny virus in supernatant at 37.5 uM measured after 72 hrs by CPE assay relative to control; type: functional; settings: Severe acute respiratory syndrome coronavirus 2, PV10734, Vero C1008
[7] = Stability of compound in African green monkey Vero E6 cell lysates assessed as decarboxylation at 37.5 uM measured upto 30 mins by UHPLC-HRMS analysis; type: ADME, subcellular; settings: chlorocebus sabaeus, vero c1008, 0.5 h
[8] = Stability of compound in cell culture media at 37.5 uM measured upto 30 mins by UHPLC-HRMS analysis; type: physicochemical; settings: 0.5 h
SARS-CoV-2 [9] = assay: Antiviral activity against SARS-CoV-2 Italian strain PV10734 infected in African green monkey Vero E6 cells assessed as reduction in virus-induced cytopathic effect at 75 uM preincubated with virus for 1 hr followed by infection with cells and measured after 72 hrs by microscopic analysis; type: functional, organism-based; settings: Severe acute respiratory syndrome coronavirus 2, time 73.0 hrs
SARS-CoV-2 [10] = assay: Antiviral activity against SARS-CoV-2 Italian strain PV10734 infected in African green monkey Vero E6 cells assessed as inhibition of virus titers of progeny virus in supernatant at 75 uM measured after 72 hrs by CPE assay relative to control; type: functional; settings: Severe acute respiratory syndrome coronavirus 2, PV10734, Vero C1008
SARS-CoV-2 [11] = assay: Antiviral activity against SARS-CoV-2 Italian strain PV10734 infected in African green monkey Vero E6 cells assessed as reduction in viral replication at 75 uM measured at 72 hrs post-infection by qRT-PCR analysis; type: functional, organism-based; settings: Severe acute respiratory syndrome coronavirus 2
[12] = Stability of compound in African green monkey Vero E6 cell lysates assessed as decarboxylation at 75 uM measured upto 30 mins by UHPLC-HRMS analysis; type: ADME, subcellular; settings: chlorocebus sabaeus, vero c1008, 0.5 h

Compound	CC50 at 72 h [1] [µM]	Activity (SARS-CoV-2 [2])	other results
CCCc1cc(O)c(C/C=C(\C)CCC=C(C)C)c(O)c1	58.1	inactive	–
C=C(C)[C@@H]1CCC(C)=C[C@H]1c1c(O)cc(CCCCC)c(C(=O)OC)c1O	52.4	–	IC50 (SARS-CoV-2 [3]): 18.4 µM; Activity (SARS-CoV-2 [4]): Active; Activity (SARS-CoV-2 [5]): Active; inhibition at 37.5 µM (SARS-CoV-2 [6]): > 90%; Stability [7]: Stable; Stability [8]: Stable
CCCCCc1cc(O)c2c(c1)OC(C)(CCC=C(C)C)C=C2 (stereo not given) [CANNABICHROMENE]	59.3	inactive	–
C=C(C)[C@@H]1CCC(C)=C[C@H]1c1c(O)cc(CCCCC)c(C(=O)O)c1O [CANNABIDIOLIC ACID]	119	–	Activity (SARS-CoV-2 [9]): Active; IC50 (SARS-CoV-2 [3]): 42.7 µM; inhibition at 75 µM (SARS-CoV-2 [10]): > 90%; Activity (SARS-CoV-2 [11]): Active; Stability [12]: Unstable
C=C(C)[C@@H]1CCC(C)=C[C@H]1c1c(O)cc(CCCCC)cc1O [CANNABIDIOL]	28.9	inactive	–
C=C(C)[C@@H]1CCC(C)=C[C@H]1c1c(O)cc(CCC)cc1O [CANNABIDIVARIN]	26	inactive	–
CCCCCc1cc(O)c(C/C=C(\C)CCC=C(C)C)c(O)c1C(=O)O [CANNABIGEROLIC ACID]	43.9	inactive	–
CCCCCc1cc(O)c(C/C=C(\C)CCC=C(C)C)c(O)c1 [CANNABIGEROL]	58	inactive	–
